Test results reported in ChEMBL document CHEMBL1124374, “Enkephalinase inhibitors. 1. 2,4-Dibenzylglutaric acid derivatives” (J Med Chem, 1989).

Experiments:
Type in all cases: functional
Mus musculus [1] = test: Tail-flick latency observed in CF-1 mice after the administration (3 mg/kg) followed by icv administration of DAEM ([D-Ala2,Met5]enkephalin)
In short: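 Male CF-1 mice (20–22 g) given test agent or vehicle sc, then immediately DAEM (1 μg) or vehicle icv. Tail-flick latency read 30 min later, cutoff 10 s; n = 10 per group.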

Mus musculus [2] = test: Hot-plate jump-latency activity in mouse 15 minutes after subcutaneous administration; settings: sc, 0.25 h, read-out: MED
In short: (§1)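 Male CF1 mice (18–23 g) dosed icv or sc; 15 min later placed singly on a copper hot plate held at 55 °C. Latency to jump recorded, cutoff 240 s. MED = minimum effective dose. ED200 = dose doubling jump latency.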

Mus musculus [3] = test: Stretching activity in male CF-1 mice, after the intra peritoneal administration of acetic acid and subcutaneous administration of compound; settings: sc
In short: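 Male CF-1 mice (18–22 g), twelve per dose of agent or vehicle, dosed sc 15 min before ip 3% aqueous acetic acid at 10 mL/kg. Five minutes after irritant, stretching episodes counted over 10 min. ED50 derived from these counts.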

Mus musculus [4] = test: Doubling of hotplate jump-latency activity in mouse after intra cerebro ventricular administration of the compound; in short: as §1
Mus musculus [5] = test: Doubling of hotplate jump-latency activity in mouse after subcutaneous administration of the compound
In short: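 Male CF1 mice (18–23 g) dosed sc; 15 min later placed singly on copper hot plate held at 55 °C. Latency to jump off recorded, cutoff 240 s. ED200 is the dose doubling jump latency.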

Q: What does the source list for `O=C(O)CNC(=O)C(CS)Cc1ccccc1` (stereo not given) [THIORPHAN]?
A: Reaction time (Mus musculus [1]): 7.5 s; minimal effective dose (Mus musculus [2]): 100 mg/kg; ED50 (Mus musculus [3]): 38 mg/kg; ED200 (Mus musculus [4]): 75 µg; ED200 (Mus musculus [5]): >100 mg/kg
